Experiment [1] has as its system Pten^L/L prostate cancer mouse model. The class given is in vivo. As to conditions: Pten L/L mice; for apoptosis in prostate / cell proliferation in prostate: INK128 1 mg/kg or RAD001 10 mg/kg daily gavage. The method in brief:
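PtenL/L mice aged nine or twelve months were given daily oral gavage; vehicle was 5% polyvinylpropyline, 15% NMP, 80% water. Body weight was taken every 3 days for toxicity. In the 28-day study, prostates were MRI-imaged at 14 T on days 0 and 28. Prostates and lymph nodes were formalin-fixed and cut as 5 μm paraffin sections. Nodes were stained for CK8 and androgen receptor, and metastasis areas were measured.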

In experiment [2] the test system is 4EBP1 and p70S6K1/2 phosphorylation. In words: Preclinical trial in Pten L/L mice: mTOR effector phosphorylation. The class given is in vivo, mouse. The conditions noted are these: INK128 1 mg/kg or RAD001 10 mg/kg daily gavage. The method in brief:
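Nine- and twelve-month-old PtenL/L mice were dosed daily by oral gavage, with vehicle 5% […], 15% NMP, 80% water. Whole prostates were removed, microdissected, frozen in liquid nitrogen and pulverised. Protein lysates were immunoblotted with antibodies to phospho-4EBP1 T37/46, 4EBP1, phospho-p70S6K T389, phospho-rpS6 S240/244 and rpS6.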

The next experiment deals with GFP-labelled PC3 cells. As to the kind of experiment: Real-time imaging of cell migration. Type of experiment: cell-based, human. The conditions noted are these: starting at 6 h of treatment. The method in brief:
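GFP-labelled PC3 cells were plated on poly-D-lysine-coated chamber slides and left to adhere for 24 h. Wells were then scratch-wounded. Wide-field fluorescence time-lapse was run under CO2 and temperature control, with DIC and GFP frames every 2 min. Cell centroids were tracked manually to give xy paths, velocity and distance. Analysis covered hours 3–4 and 6–7 of treatment, with 34 cells per condition and ANOVA.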

Experiment [3] deals with multiple cancer cell lines. As to the kind of experiment: Apoptosis analysis. Type of experiment: cell-based, human. The gist of the method:
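LNCaP and A498 cells, after treatment, were labelled with Annexin V-FITC and propidium iodide per kit instructions. Annexin/PI staining was acquired by flow cytometry to score apoptotic cells.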

Experiment [4] relates to mTOR effectors 4EBP1, p70S6K1/2 and AKT. In words: Western blot of downstream mTOR effectors in PC3 cells. The class given is cell-based, human. The conditions noted are these: PP242 2.5 μM, rapamycin 50 nM, 3-h treatment. On the technique in general: A western blot detects proteins with antibodies after separation by electrophoresis.
Experiment [5] deals with PC3 human prostate cancer cells. As to the kind of experiment: Ribosome profiling of PC3 cells. The class given is cell-based. As to conditions: 3 h, rapamycin 50 nM.
The test system of experiment [6] is Jurkat lymphoid cell line. As to conditions: cited from earlier work.

The structures appear in SMILES notation.

Consider `CC(C)n1nc(-c2ccc3oc(N)nc3c2)c2c(N)ncnc21` [INK128], for which the “decrease in prostatic intraepithelial neoplasia (PIN) lesions” value in experiment [1] (INK128 1 mg/kg daily gavage) is reported as 50%. Moreover, in experiment [1] (INK128 1 mg/kg daily gavage, MRI day 0 and day 28), the prostate cancer volume entry is “marked reduction”. Moreover, in experiment [1], the apoptosis in prostate entry is recorded as “tenfold increase” and the “cell proliferation in prostate” value is recorded as “decreased proliferation”. Further, in experiment [2], the “4EBP1 and p70S6K1/2 phosphorylation” value was “completely restored to wild-type levels”. Further, the cancer cell migration result with GFP-labelled PC3 cells was “inhibits cancer cell migration”. Also, in experiment [3], the programmed cell death result was “induced programmed cell death”.

With `CO[C@H]1C[C@@H]2CC[C@@H](C)[C@@](O)(O2)C(=O)C(=O)N2CCCC[C@H]2C(=O)O[C@H]([C@H](C)C[C@@H]2CC[C@@H](OCCO)[C@H](OC)C2)CC(=O)[C@H](C)/C=C(\C)[C@@H](O)[C@@H](OC)C(=O)[C@H](C)C[C@H](C)/C=C/C=C/C=C/1C` [RAD001], in experiment [1], the apoptosis in prostate result is given as “no significant effect” and the “cell proliferation in prostate” value is given as “limited decrease”. Besides, the “regression of PIN lesions” value in experiment [1] (RAD001 10 mg/kg daily gavage) is reported as “only partial regression”. Moreover, in experiment [2], the “4EBP1 and p70S6K1/2 phosphorylation” value is on record as “only decreased p70S6K1/2 phosphorylation levels”.

Turning to `CO[C@H]1C[C@@H]2CC[C@@H](C)[C@@](O)(O2)C(=O)C(=O)N2CCCC[C@H]2C(=O)O[C@H]([C@H](C)C[C@@H]2CC[C@@H](O)[C@H](OC)C2)CC(=O)[C@H](C)/C=C(\C)[C@@H](O)[C@@H](OC)C(=O)[C@H](C)C[C@H](C)/C=C/C=C/C=C/1C` [rapamycin], the “activity of downstream mTOR effectors 4EBP1, p70S6K1/2 and AKT” value in experiment [4] is “only blocks p70S6K1/2 activity”. In addition, the “effect on gene expression by ribosome profiling” value in experiment [5] was “did not markedly affect gene expression”. Also, the “sensitivity to rapamycin treatment” value in experiment [6] is “particularly sensitive”.

The values are drawn from article PMC3663483 (Nature, 2012).
